Experimental data from publication PMC4165341 (ACS nano, 2011).

Columns and labels:
[1] = molecular target: T1, mOR174-9 (mOR-EG), His-tagged, nanotube device (Mus musculus, UniProt Q920P2); experiment: carbon nanotube transistor current change; type: binding; details: digitonin micelle device; eugenol vapor in N2, 50% RH (2 ppm in Figure 2)
T1 sequence (Q920P2 1-313): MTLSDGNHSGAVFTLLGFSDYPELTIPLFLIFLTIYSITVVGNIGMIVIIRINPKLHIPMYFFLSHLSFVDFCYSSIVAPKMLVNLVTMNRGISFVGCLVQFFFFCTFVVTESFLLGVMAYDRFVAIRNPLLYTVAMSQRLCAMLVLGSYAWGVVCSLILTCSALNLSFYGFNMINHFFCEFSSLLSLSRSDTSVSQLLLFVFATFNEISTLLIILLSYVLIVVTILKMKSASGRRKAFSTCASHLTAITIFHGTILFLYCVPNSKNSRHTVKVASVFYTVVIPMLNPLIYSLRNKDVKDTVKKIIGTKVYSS
Summary of the method: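 Receptor solubilised from crude plasma membranes in 6.76 mM digitonin, captured on Ni-magnetic beads (1 h, 4 °C), eluted in 4.88 mM digitonin/acetate pH 4.0, readjusted to pH 8.0, used immediately. Back-gated nanotube transistors (on/off >1000) treated with 11.3 mM NTA-NH2 (2 h), then 11.3 mM NiCl2; receptor deposited 30 min, room temperature. Current recorded under computer-controlled humidity, temperature and vapor flow.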

[2] = molecular target: T2, mOR256-17, His-tagged, nanotube device (Mus musculus, UniProt P23275); experiment: carbon nanotube transistor current change; type: binding; details: odorant vapor in N2, 50% RH, concentration not given
T2 sequence (P23275 1-312): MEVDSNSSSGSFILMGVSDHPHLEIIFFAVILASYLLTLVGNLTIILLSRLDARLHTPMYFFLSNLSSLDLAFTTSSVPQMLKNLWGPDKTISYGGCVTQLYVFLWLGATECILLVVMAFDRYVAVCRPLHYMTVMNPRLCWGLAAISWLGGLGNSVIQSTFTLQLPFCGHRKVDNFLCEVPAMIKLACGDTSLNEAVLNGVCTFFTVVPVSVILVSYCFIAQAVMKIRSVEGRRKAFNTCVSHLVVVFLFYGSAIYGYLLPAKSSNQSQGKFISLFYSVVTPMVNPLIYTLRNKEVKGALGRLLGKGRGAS

mOR 174-9 / micelle nanotube [1]: +20.9±4.6% | mOR 256-17 / nanodisc nanotube [2]: +33.6±8.3%
Structure (SMILES): C=CCc1ccc(O)c(OC)c1 [eugenol]
